In ChEMBL document CHEMBL2401735, “Synthesis and cytotoxicity of novel (thiazol-2-yl)hydrazine derivatives as promising anti-Candida agents” (Eur J Med Chem, 2013) one finds MIC data, which are given here for six compounds.

One assay relates to Enterobacter sp. The assay is described as follows: Antibacterial activity against Enterobacter spp. assessed as growth inhibition after 18 to 22 hrs by broth microdilution method. It is filed as functional. An outline of the steps:
(§1)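 Bacterial isolates subcultured for purity, identified conventionally. Broth microdilution per NCCLS in Mueller-Hinton II broth; plates with growth control (no compound) and medium-only control, incubated 18-22 h at 35 °C. MIC taken as lowest concentration giving complete growth inhibition by unaided eye.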
On the technique in general: Dilution methods test growth across graded concentrations, often in twofold steps.

In the next assay the test system is Proteus mirabilis. The experiment in a line: Antibacterial activity against Proteus mirabilis assessed as growth inhibition after 18 to 22 hrs by broth microdilution method. Type of assay: functional. An outline of the steps: as §1
Another assay concerns Escherichia coli. The experiment in a line: Antibacterial activity against Escherichia coli assessed as growth inhibition after 18 to 22 hrs by broth microdilution method. It is filed as functional. An outline of the steps:
as §1

In another assay the test system is Nakaseomyces glabratus. The experiment in a line: Anticandida activity against Candida glabrata clinical isolate assessed as growth inhibition after 24 hrs by broth microdilution method. It is filed as functional. An outline of the steps:
(§2)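 Clinical Candida isolates subcultured for purity and optimal growth before testing; compounds dissolved in DMSO. Broth microdilution per NCCLS in Sabouraud dextrose broth, serial dilutions, inoculum about 10³/mL, with growth control and medium-only control; 24 h incubation at 37 °C. MIC is the lowest concentration giving complete visible inhibition.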

Another assay has as its system Staphylococcus aureus. The experiment in a line: Antibacterial activity against Staphylococcus aureus assessed as growth inhibition after 18 to 22 hrs by broth microdilution method. It is filed as functional. An outline of the steps: as §1
Another assay concerns Staphylococcus warneri. The assay is described as follows: Antibacterial activity against Staphylococcus warneri assessed as growth inhibition after 18 to 22 hrs by broth microdilution method. It is filed as functional. An outline of the steps: as §1
The next assay deals with Candida parapsilosis. The experiment in a line: Anticandida activity against Candida parapsilosis clinical isolate assessed as growth inhibition after 24 hrs by broth microdilution method. It is filed as functional. Conditions: Lodderomyces parapsilosis. An outline of the steps:
as §2

In another assay the test system is Candida tropicalis. The experiment in a line: Anticandida activity against Candida tropicalis clinical isolate assessed as growth inhibition after 24 hrs by broth microdilution method. It is filed as functional. An outline of the steps: as §2
The subject of a further assay is Klebsiella oxytoca. The experiment in a line: Antibacterial activity against Klebsiella oxytoca assessed as growth inhibition after 18 to 22 hrs by broth microdilution method. It is filed as functional. An outline of the steps: as §1
For the next assay, the system named is Enterococcus faecalis. The experiment in a line: Antibacterial activity against […] assessed as growth inhibition after 18 to 22 hrs by broth microdilution method. Type of assay: functional. An outline of the steps: as §1
For assay [1], the system named is Streptococcus alpha-hemolyticus. The experiment in a line: Antibacterial activity against Streptococcus alpha-hemolyticus assessed as growth inhibition after 18 to 22 hrs by broth microdilution method.
The next assay relates to Candida albicans. The experiment in a line: Anticandida activity against Candida albicans clinical isolate assessed as growth inhibition after 24 hrs by broth microdilution method. Type of assay: functional. An outline of the steps:
as §2

A further assay has as its system [Candida] sake. The assay is described as follows: Anticandida activity against Candida sake clinical isolate assessed as growth inhibition after 24 hrs by broth microdilution method. Type of assay: functional. Conditions: Fermentozyma sake. An outline of the steps: as §2
In a further assay the test system is Pichia kudriavzevii. The assay is described as follows: Anticandida activity against Candida krusei clinical isolate assessed as growth inhibition after 24 hrs by broth microdilution method. Type of assay: functional. An outline of the steps: as §2

Each structure is given as a SMILES string. Values after ≈ are worked out from the molar mass of the structure shown.

With `COc1ccc(-c2csc(N/N=C3/C=CC(C)(C)CC3)n2)cc1`, the MIC was over 256 µg/mL in the assay on Enterobacter sp.; over 256 µg/mL in the assay with Proteus mirabilis; over 256 µg/mL in the assay with Escherichia coli; 32 µg/mL (≈ 97.7 µM) in the assay with Nakaseomyces glabratus; over 256 µg/mL in the assay with Staphylococcus aureus; over 256 µg/mL in the assay on Staphylococcus warneri. The MIC in the assay with Candida parapsilosis is 64 µg/mL (≈ 195 µM); in the assay on Candida tropicalis it was 256 µg/mL (≈ 782 µM); in the assay on Klebsiella oxytoca, over 256 µg/mL; with Enterococcus faecalis it was over 256 µg/mL; in assay [1], over 256 µg/mL; with Candida albicans, 8 µg/mL (≈ 24.4 µM). In addition, the minimum inhibitory concentration (MIC) (in assay [Candida] sake; in the assay with Pichia kudriavzevii) was 256 µg/mL (≈ 782 µM) throughout.
As to `COc1ccc(-c2csc(NN=C(C)C)n2)c(OC)c1`, the MIC was over 256 µg/mL in the assay with Enterobacter sp.; over 256 µg/mL with Proteus mirabilis; over 256 µg/mL in the assay with Escherichia coli; 128 µg/mL (≈ 439 µM) in the assay on Nakaseomyces glabratus; over 256 µg/mL in the assay on Staphylococcus aureus; over 256 µg/mL in the assay with Staphylococcus warneri. Besides, the minimum inhibitory concentration (MIC) was 256 µg/mL (≈ 879 µM) in the assay with Candida parapsilosis; 256 µg/mL (≈ 879 µM) in the assay with Candida tropicalis; over 256 µg/mL in the assay with Klebsiella oxytoca; over 256 µg/mL with Enterococcus faecalis; over 256 µg/mL in [1]; 128 µg/mL (≈ 439 µM) in the assay with Candida albicans. Further, the MIC (in assay [Candida] sake; in the assay on Pichia kudriavzevii) was 256 µg/mL (≈ 879 µM) each time.
On to `CC/C(C)=N/Nc1nc(-c2ccc(OC)cc2OC)cs1`, for which the minimal inhibitory concentration (MIC) in the assay with Enterobacter sp. is over 256 µg/mL; in the assay on Proteus mirabilis, over 256 µg/mL; in the assay on Escherichia coli it was over 256 µg/mL; in the assay with Nakaseomyces glabratus, 128 µg/mL (≈ 419 µM); in the assay on Staphylococcus aureus, over 256 µg/mL; with Staphylococcus warneri, over 256 µg/mL. For the same compound, the MIC is 256 µg/mL (≈ 838 µM) in the assay with Candida parapsilosis; 256 µg/mL (≈ 838 µM) in the assay on Candida tropicalis; over 256 µg/mL with Klebsiella oxytoca; over 256 µg/mL in the assay on Enterococcus faecalis; over 256 µg/mL in assay [1]; 64 µg/mL (≈ 210 µM) in the assay on Candida albicans. Besides, the MIC (in assay [Candida] sake; with Pichia kudriavzevii) was 256 µg/mL (≈ 838 µM) throughout.
In the case of `CCC/C(C)=N/Nc1nc(-c2ccc(OC)cc2OC)cs1`, the MIC in the assay on Enterobacter sp. was over 256 µg/mL; in the assay with Proteus mirabilis, over 256 µg/mL; in the assay on Escherichia coli it was over 256 µg/mL; in the assay with Nakaseomyces glabratus, 128 µg/mL (≈ 401 µM); in the assay with Staphylococcus aureus, over 256 µg/mL; in the assay with Staphylococcus warneri, over 256 µg/mL. Further, the minimal inhibitory concentration (MIC) is 256 µg/mL (≈ 801 µM) in the assay with Candida parapsilosis; 256 µg/mL (≈ 801 µM) in the assay with Candida tropicalis; over 256 µg/mL in the assay with Klebsiella oxytoca; over 256 µg/mL in the assay on Enterococcus faecalis; over 256 µg/mL in [1]; 128 µg/mL (≈ 401 µM) with Candida albicans. For the same compound, the MIC (in assay [Candida] sake; in the assay on Pichia kudriavzevii) was 256 µg/mL (≈ 801 µM) throughout.
As to `CCCCC/C(C)=N/Nc1nc(-c2ccc(C)cc2)cs1`, the MIC was over 256 µg/mL in the assay on Enterobacter sp.; over 256 µg/mL in the assay on Proteus mirabilis; over 256 µg/mL with Escherichia coli; 2 µg/mL (≈ 6.63 µM) in the assay with Nakaseomyces glabratus; over 256 µg/mL with Staphylococcus aureus; over 256 µg/mL in the assay on Staphylococcus warneri. Moreover, the MIC in the assay on Candida parapsilosis is 8 µg/mL (≈ 26.5 µM); with Candida tropicalis it was 4 µg/mL (≈ 13.3 µM); in the assay on Klebsiella oxytoca, over 256 µg/mL; in the assay with Enterococcus faecalis it was over 256 µg/mL; in assay [1], over 256 µg/mL; with Candida albicans, 0.5 µg/mL (≈ 1.66 µM). In addition, the MIC (in assay [Candida] sake; with Pichia kudriavzevii) was 8 µg/mL (≈ 26.5 µM) each time.
In the case of `COc1ccc(-c2csc(NN=C(C)C)n2)cc1`, the minimum inhibitory concentration (MIC) was over 256 µg/mL with Enterobacter sp.; over 256 µg/mL in the assay on Proteus mirabilis; over 256 µg/mL in the assay on Escherichia coli; 0.5 µg/mL (≈ 1.91 µM) in the assay on Nakaseomyces glabratus; over 256 µg/mL with Staphylococcus aureus; over 256 µg/mL with Staphylococcus warneri. For the same compound, the minimal inhibitory concentration (MIC) was 16 µg/mL (≈ 61.2 µM) with Candida parapsilosis; 2 µg/mL (≈ 7.65 µM) with Candida tropicalis; over 256 µg/mL with Klebsiella oxytoca; over 256 µg/mL with Enterococcus faecalis; over 256 µg/mL in assay [1]; 0.25 µg/mL (≈ 0.957 µM) with Candida albicans. Besides, the MIC (in [Candida] sake; in the assay on Pichia kudriavzevii) was 16 µg/mL (≈ 61.2 µM) each time.

As usually defined, the MIC is the smallest concentration in the dilution series that meets the test's criterion for growth inhibition.
